Reference: ChEMBL document CHEMBL1131179, “Structural optimization affording 2-(R)-(1-(R)-3, 5-bis(trifluoromethyl)phenylethoxy)-3-(S)-(4-fluoro)phenyl-4- (3-oxo-1,2,4-triazol-5-yl)methylmorpholine, a potent, orally active, long-acting morpholine acetal human NK-1 receptor antagonist” (J Med Chem, 1998)

Columns and labels:
Substance-P receptor = Substance-P receptor (Homo sapiens, UniProt P25103); test: Displacement of [125I]-labeled SP from the human Tachykinin receptor 1 expressed in CHO cells; format: cell-based
Cavia porcellus [1] = test: Inhibition of resiniferatoxin-induced systemic vascular leakage in guinea pig (SYVAL) upon oral administration at 1 hr; format: functional; details: read-out: ID50 (the source's name)
Method in brief: (§1)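 Guinea pigs dosed orally 1 or 24 h before iv resiniferatoxin challenge (400 µL/kg over 30 s, penile vein), given 10 min after Evans Blue. Killed 10 min post-challenge. Bladder, trachea and esophagus dried (24 h, 65 °C) and extracted with plasma in formamide (65 °C, 24 h). Extravasation read at OD620-650 against plasma, as mg plasma/g dry tissue. n = 4-12 per point; ID50 by nonlinear least-squares regression of mean data.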

Gerbillinae [2] = test: Inhibition of GR 73632-induced foot tapping in gerbils upon intravenous administration of compound after 4 hr; format: functional; details: read-out: ID50 (the source's name)
Method in brief: (§2)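 Male or female Mongolian gerbils (35–70 g) under isoflurane/oxygen anaesthesia. Test compound or vehicle is given iv into the jugular vein at 5 mL/kg. At 0, 4 or 24 h, GR 73,632 (3 pmol) is infused icv via a needle 4.5 mm below bregma. Hind foot tapping is timed for 5 min after recovery. 3–9 animals per dose. ID50 by nonlinear least-squares regression of mean data.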

Gerbillinae [3] = test: Inhibition of GR 73632-induced foot tapping in gerbils upon intravenous administration of compound after 24 hr; format: functional; details: read-out: ID50 (the source's name); method in brief: as §2
Gerbillinae [4] = test: Inhibition of GR 73632-induced foot tapping in gerbils upon intravenous administration of compound; format: functional; details: read-out: ID50 (the source's name); method in brief: as §2
Cavia porcellus [5] = test: Inhibition of resiniferatoxin-induced systemic vascular leakage in guinea pig (SYVAL) upon oral administration at 24 hr r; format: functional; method in brief: as §1
Mustela putorius furo [6] = test: compound was tested for antiemetic action in ferret at 3 mg/kg after peroral administration followed by emetogen (morphine) challenge at 0.5 mg/kg, sc; format: functional
Method in brief: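 Male ferrets (1.0–2.0 kg) receive 3.0 mg/kg po in 0.5% Methocel or vehicle. 60 min later they get a sc emetogen: apomorphine or morphine 0.5 mg/kg. Retches and vomits are counted for 30 min versus vehicle controls. 4–7 animals per group.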

Mustela putorius furo [7] = test: compound was tested for antiemetic action in ferret at 3 mg/kg after peroral administration followed by emetogen (cisplatin) challenge at 10 mg/kg, iv after 60 min
Mustela putorius furo [8] = test: compound was tested for antiemetic action in ferret at 0.3 mg/kg after intravenous administration followed by emetogen (cisplatin) challenge at 10 mg/kg, iv after 3 min; format: functional
Method in brief: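 Male ferrets (1.0–2.0 kg) under halothane receive 0.3 mg/kg iv in PEG 300 vehicle, then cisplatin 10 mg/kg iv 3 min later. Retches and vomits are counted over 240 min and compared with vehicle controls. 4–7 animals per group.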

Mustela putorius furo [9] = test: compound was tested for antiemetic action in ferret at 3 mg/kg after peroral administration followed by emetogen (cisplatin) challenge at 10 mg/kg, iv after 60 min; remark: listed apart in the source
Mustela putorius furo [10] = test: compound was tested for antiemetic action in ferret at 3 mg/kg after peroral administration followed by emetogen (apomorphine) challenge at 0.25 mg/kg, sc; format: functional
Mustela putorius furo [11] = test: compound was tested for antiemetic action in ferret at 3 mg/kg after peroral administration followed by emetogen (cisplatin) challenge at 10 mg/kg, iv after 60 min; remark: listed apart in the source
Mustela putorius furo [12] = test: as above; remark: listed apart in the source

Substance-P receptor, sequence (P25103 whole entry): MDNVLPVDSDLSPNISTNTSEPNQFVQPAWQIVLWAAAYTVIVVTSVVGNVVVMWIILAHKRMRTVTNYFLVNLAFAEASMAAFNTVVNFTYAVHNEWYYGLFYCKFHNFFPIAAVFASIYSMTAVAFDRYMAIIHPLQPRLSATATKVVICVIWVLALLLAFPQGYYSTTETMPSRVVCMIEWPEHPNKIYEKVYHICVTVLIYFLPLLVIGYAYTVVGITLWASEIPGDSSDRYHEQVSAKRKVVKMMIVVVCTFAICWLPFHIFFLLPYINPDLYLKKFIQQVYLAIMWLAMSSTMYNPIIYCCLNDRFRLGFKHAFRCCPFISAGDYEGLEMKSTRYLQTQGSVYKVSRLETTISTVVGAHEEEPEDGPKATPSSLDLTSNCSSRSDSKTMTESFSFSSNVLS

Compound	IC50 (Substance-P receptor) [nM]	ED50 (Cavia porcellus [1]) [mg/kg]	ED50 (Gerbillinae [2]) [mg/kg]	ED50 (Gerbillinae [3]) [mg/kg]	ED50 (Gerbillinae [4]) [mg/kg]	ID90 (Cavia porcellus [5]) [mg/kg]	also measured
C[C@@H](O[C@H]1OCCN(Cc2n[nH]c(O)n2)[C@H]1c1ccccc1)c1cc(F)cc(C(F)(F)F)c1	0.1	–	–	–	–	–	–
O=c1[nH]nc(CN2CCO[C@H](OCc3cc(C(F)(F)F)cc(C(F)(F)F)c3)[C@@H]2c2ccc(F)cc2)[nH]1	0.07	0.008	0.07	1.24	0.3	2.3	–
C[C@@H](O[C@H]1OCCN(Cc2n[nH]c(=O)[nH]2)[C@H]1c1ccccc1)c1cc(C(F)(F)F)cc(C(F)(F)F)c1	0.88	–	–	–	–	–	–
C[C@H](O[C@H]1OCCN(Cc2n[nH]c(O)n2)[C@H]1c1ccccc1)c1cc(C(F)(F)F)cc(C(F)(F)F)c1	0.09	0.01	0.04	1.11	0.16	2.3	–
C[C@@H](O[C@H]1OCCN(Cc2n[nH]c(O)n2)[C@H]1c1ccccc1)c1cccc(C(F)(F)F)c1	0.27	–	–	–	–	–	–
O=c1[nH]nc(CN2CCO[C@H](OCc3cc(C(F)(F)F)cc(C(F)(F)F)c3)[C@@H]2c2ccccc2)[nH]1	–	0.006	–	2.88	0.85	5.4	–
COc1ccc(-n2nnnc2C(F)(F)F)cc1CNC1CCCNC1c1ccccc1 (racemic)	–	–	0.02	> 10	0.04	–	–
COc1ccc(OC(F)(F)F)cc1CN[C@H]1CCCN[C@H]1c1ccccc1 (racemic)	–	0.01	0.24	5.37	0.03	>10	–
C[C@@H](O[C@H]1OCCN(Cc2n[nH]c(=O)[nH]2)[C@H]1c1ccc(F)cc1)c1cc(C(F)(F)F)cc(C(F)(F)F)c1 [APREPITANT]	–	0.008	0.04	0.33	0.36	1.8	Control retches (Mustela putorius furo [6]): 44.7; Control vomits (Mustela putorius furo [6]): 5.5; Retches (Mustela putorius furo [6]): 6; Vomits (Mustela putorius furo [6]): 0.5; Control retches (Mustela putorius furo [7]): 154.8; Control retches (Mustela putorius furo [8]): 100; Control vomits (Mustela putorius furo [8]): 12.7; Retches (Mustela putorius furo [8]): 5.3; Vomits (Mustela putorius furo [8]): 1; Control vomits (Mustela putorius furo [9]): 22.3; Control retches (Mustela putorius furo [10]): 28.3; Control vomits (Mustela putorius furo [10]): 3.3; Retches (Mustela putorius furo [10]): 4.1; Vomits (Mustela putorius furo [10]): 0.7; Vomits (Mustela putorius furo [11]): 0.5; Retches (Mustela putorius furo [12]): 2.8
COc1ccc(-n2nnnc2C(F)(F)F)cc1CN[C@H]1CCCN[C@H]1c1ccccc1 [VOFOPITANT]	0.08	0.007	–	–	–	>10	–
